Shown are actives, neighbours in structure and some others; about 4.5% of the full set was active somewhere.
PfM18AAP inh-1: PfM18AAP enzyme inhibition | recombinant PfM18AAP, H-Glu-NHMec fluorogenic cleavage | inhibition, % at 7.35 µM | hit rate 1.2% among 290,000 | AID 1822;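 active = inhibition above the campaign mean inhibition over all tested compounds plus 3 SD, cut at about 28% in these data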
HCV NS3 hel inh: inhibitors of Hepatitis C virus NS3 helicase; NS3 helicase DNA unwinding, Cy5 molecular beacon fluorescence; inhibition, % at 10.9 µM; hit rate 0.56% among 290,000; AID 1800;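 active = inhibition above the mean of all tested compounds plus 3 SD, set per campaign, cut at about 35% in these data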
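assay system = NS3 helicase fragment of HCV | buffer or medium = MOPS pH 6.5, MgCl2, DTT, Tween20, BSA | timing = 60 min unwinding reaction at 25 °C after ATP addition | signal = Cy5 beacon fluorescence read at start and 1 h | read-out basis = % inhibition of unwinding | control set = low DMSO, high thioflavine S at 110 µM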
p97 inhibitor: human p97 ATPase inhibition; recombinant p97 ATPase, Kinase-Glo ATP luminescence, 3 h; hit rate 0.42% among 220,000; inhibition, % at 8 µM; in the data active = inhibition above about 15%
Target sequence (P55072 whole entry, looked up): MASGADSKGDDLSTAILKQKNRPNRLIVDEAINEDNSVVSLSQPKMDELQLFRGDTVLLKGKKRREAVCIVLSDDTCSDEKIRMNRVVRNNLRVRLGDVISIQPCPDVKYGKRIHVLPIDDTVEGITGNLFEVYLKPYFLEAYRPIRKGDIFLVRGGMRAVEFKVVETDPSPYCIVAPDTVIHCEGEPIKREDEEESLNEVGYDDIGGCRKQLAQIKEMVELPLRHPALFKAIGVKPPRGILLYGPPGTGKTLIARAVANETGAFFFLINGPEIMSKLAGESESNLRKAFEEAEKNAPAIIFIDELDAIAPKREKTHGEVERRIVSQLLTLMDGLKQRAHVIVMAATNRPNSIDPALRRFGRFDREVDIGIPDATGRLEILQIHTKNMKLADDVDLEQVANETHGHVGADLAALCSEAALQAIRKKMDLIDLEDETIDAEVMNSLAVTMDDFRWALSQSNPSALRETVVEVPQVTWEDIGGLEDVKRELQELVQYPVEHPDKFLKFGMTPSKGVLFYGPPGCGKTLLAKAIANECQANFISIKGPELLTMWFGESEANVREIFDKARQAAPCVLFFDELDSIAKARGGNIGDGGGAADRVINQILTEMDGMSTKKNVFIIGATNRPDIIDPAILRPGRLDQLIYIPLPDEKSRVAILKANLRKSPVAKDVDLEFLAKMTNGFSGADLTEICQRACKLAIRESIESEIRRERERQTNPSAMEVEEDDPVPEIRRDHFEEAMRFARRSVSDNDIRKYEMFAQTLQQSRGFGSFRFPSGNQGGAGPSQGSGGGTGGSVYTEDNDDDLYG
UPR CHOP act: apoptotic UPR (CHOP) activation | CHO-CHOP luciferase reporter, luminescence; percent of tunicamycin response over DMSO baseline | activation, % at 10 µM | hit rate 0.34% among 330,000 | AID 449763;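 active = at 10 µM dose, activation of 40% or more, normalized to positive control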
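Assay system: CHO cells with stable CHOP pathway luciferase reporter; Buffer or medium: F12 plus 10% serum; Times: 16-18 h cell attachment, then 6 h compound exposure, 37 °C; Signal: luciferase luminescence; Read-out basis: percent activation relative to tunicamycin control; Control set: tunicamycin high control, DMSO low control.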
CHOP inh: CHOP inhibition in unfolded protein response; CHO-K1 CHOP-promoter luciferase, tunicamycin-induced, 15-18 h; inhibition, % at 10 µM; hit rate 3.8% among 220,000; AID 2732;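 active = compounds that reduced the stress-induced luciferase reporter signal by more than about 70% of percent inhibition, limit read from the data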
UPR XBP1 act: adaptive UPR (XBP1) activation; CHO-XBP1 luciferase reporter, IRE1-XBP1 UPR activation, luminescence; percent of tunicamycin response, DMSO as zero; activation, % at 20 µM; hit rate 0.33% among 330,000; AID 463104;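 active = versus positive control, 20 µM dose yields 30% or more activation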
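Material – CHO cell line with stable XBP1 luciferase reporter · Buffer or medium – F12 plus 10% FBS · Compound – single point, 20 µM final compound, 1% DMSO · Schedule – 16-18 h cell attachment at 37 °C, then 6 h compound exposure · Signal – Steady-Glo luminescence read · Benchmarks – high control tunicamycin 10 µg/mL final, low control DMSO vehicle only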
PfM18AAP inh-2: PfM18AAP inhibition, confirmation | shares compounds with PfM18AAP inh-1 | recombinant PfM18AAP, H-Glu-NHMec fluorogenic cleavage | inhibition, % at 7.35 µM | hit rate 28% among 2,400 | AID 2170;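 active = mean inhibition over replicate wells above the hit cutoff set for the earlier primary screen, cut at about 29% in these data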
CTSL1 confirm: counter-screen for PFM18AAP inhibitors: confirmation of human cathepsin L inhibitors. shares compounds with PfM18AAP inh-1. purified cathepsin L1, Z-Leu-Arg-MCA fluorescence. inhibition, % at 5.96 µM. 2,400 tested, under 10 active. AID 2178;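 active = average inhibition across replicates above the hit cutoff set in the earlier primary screen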
Each line names hits and unclear results; the compound was inactive in the other large screens (follow-up assays come after a bar, where shown).

COc1ccccc1NS(=O)(=O)c1cc(NC(=S)NCCN2CCOCC2)ccc1N1CCOCC1	PfM18AAP inh-1 38 | PfM18AAP inh-2 inactive | CTSL1 confirm inactive
Oc1c(C(c2ccccc2)N2CCc3ccccc3C2)sc2ncnn12 (centres undefined)	PfM18AAP inh-1 58 | PfM18AAP inh-2 inactive | CTSL1 confirm inactive
COc1ccc(-c2cc(C#N)nc(NN)n2)cc1	PfM18AAP inh-1 36 | PfM18AAP inh-2 36 | CTSL1 confirm inactive
CCc1nnc(NC(=O)CSc2nnc(COc3cccc(C)c3)o2)s1	PfM18AAP inh-1 47 | PfM18AAP inh-2 inactive | CTSL1 confirm inactive
CNc1ccccc1NC(=O)C1CCCN1C(=O)OCc1ccccc1 (centres undefined)	none (no result: p97 inhibitor, CHOP inh)
COc1cccc(/C=C2\SC(=O)N(CCC(=O)N3CCC(C(=O)O)CC3)C2=O)c1	PfM18AAP inh-1 35 (no result: p97 inhibitor, CHOP inh) | PfM18AAP inh-2 inactive | CTSL1 confirm inactive
O=C(CN1CCN(c2ccc(F)cc2)CC1)Nc1ccc2c(c1)OCCO2	none (no result: p97 inhibitor, CHOP inh)
O=C(/C=C/c1ccccc1)NC(NC(=S)Nc1cc(Cl)ccc1Cl)C(Cl)(Cl)Cl (centres undefined)	none
CCc1nnc(NC(=O)CSc2nnc(Cc3ccc(OC)cc3)o2)s1	PfM18AAP inh-1 41 | PfM18AAP inh-2 inactive | CTSL1 confirm inactive
COC(=O)C1=C(C(C)=O)C(c2ccc(C)cc2)n2nnnc2N1 (centres undefined)	PfM18AAP inh-1 52 | PfM18AAP inh-2 inactive | CTSL1 confirm inactive
CCN(CC)CCNC(=O)C(=O)NCC1OCCN1S(=O)(=O)c1cccs1 (centres undefined)	none (no result: p97 inhibitor, CHOP inh)
COc1ccc(S(=O)(=O)Nc2ccc(Cc3ccncc3)cc2)cc1C	none (no result: p97 inhibitor, CHOP inh)
COc1cc(/C=C(\C#N)C(=O)Nc2cccc(C(=O)O)c2)ccc1OCc1ccc(Cl)cc1	none (no result: p97 inhibitor, CHOP inh)
O=C(O)CSc1ncn[nH]1	PfM18AAP inh-1 86 | PfM18AAP inh-2 98 | CTSL1 confirm inactive
CC1CCCN(C(c2ccccc2)c2sc3ncnn3c2O)C1 (centres undefined)	PfM18AAP inh-1 55 | PfM18AAP inh-2 inactive | CTSL1 confirm inactive
O=C(CSc1ncn[nH]1)Nc1ccc(Cl)c(S(=O)(=O)N2CCOCC2)c1	PfM18AAP inh-1 57 | PfM18AAP inh-2 52 | CTSL1 confirm inactive
O=C(COc1cc(Cl)c(Cl)cc1Cl)Nc1ccncc1	none
COc1ccc(CCNc2cc(N3CCN(C(=O)c4ccccc4F)CC3)ccc2[N+](=O)[O-])cc1OC	none
O=C(COc1ccccc1[N+](=O)[O-])Nc1ccc(NC(=O)c2cc3ccccc3o2)cc1	none
O=C(CSc1ncn[nH]1)Nc1c(Br)cc([N+](=O)[O-])cc1Br	PfM18AAP inh-1 50 | PfM18AAP inh-2 inactive | CTSL1 confirm inactive
Cc1nnc(SCCn2c(N3CCC(Cc4ccccc4)CC3)nc3c2c(=O)[nH]c(=O)n3C)s1	none
S=c1nc[nH]c2c1ncn2C1CCCC1	none (no result: UPR CHOP act, UPR XBP1 act) | PfM18AAP inh-2 inactive | CTSL1 confirm inactive
O=CNCCCc1nc2ccccc2n1CCc1ccccc1	none (no result: p97 inhibitor, CHOP inh)
COc1ccc(Br)cc1CN1CCSCC1	none (no result: p97 inhibitor, CHOP inh)
O=C(CSc1ncn[nH]1)Nc1nnc(-c2ccccc2)s1	PfM18AAP inh-1 64 | PfM18AAP inh-2 66 | CTSL1 confirm inactive
Cc1ccc(NC(=O)CCCc2ccccc2)nc1	none
COc1ccc(NC(=O)Nc2ccon2)cc1OC	none (no result: p97 inhibitor, CHOP inh)
Cc1ccc(NC(=O)CSc2ncn[nH]2)cc1	PfM18AAP inh-1 32 | PfM18AAP inh-2 inactive | CTSL1 confirm inactive
NC(=S)N=Nc1c(O)[nH]c2ccccc12	none
Cc1cc(NC(=O)CSc2nnc(-c3ccc(O)cc3)o2)no1	PfM18AAP inh-1 38 | PfM18AAP inh-2 inactive | CTSL1 confirm inactive
CN(C)S(=O)(=O)c1cccc(C(=O)N=C2N=C3C=CC(Cl)=CN3Cc3ccccc32)c1	none
COCCN(C(=O)c1snc(C(N)=O)c1N)C(C(=O)NC1CCCCC1)c1ccc(OC)c(OC)c1 (centres undefined)	none (no result: p97 inhibitor, CHOP inh)
Cc1c(/C=N/NC(=O)c2cc(Br)ccc2O)c(=O)n(C)c(=O)n1C	none (no result: p97 inhibitor, CHOP inh)
Cc1cc(NC(=O)CN2CCN(c3ccc(O)cc3)CC2)no1	PfM18AAP inh-1 35 | PfM18AAP inh-2 inactive | CTSL1 confirm inactive
COc1ccc(CNc2ncnc3c2[nH]c2cc(OC)c(OC)cc23)cc1	none
O=C(COc1ccc2ccccc2c1)NNC(=O)Cc1ccccc1	none (no result: UPR CHOP act, UPR XBP1 act)
O=C(NC1CCSc2ccccc21)c1ccc(Cl)c(S(=O)(=O)N2CCOCC2)c1 (centres undefined)	none (no result: p97 inhibitor, CHOP inh)
CCNc1nc(NCC)nc(N/N=C/c2ccc(O)c(O)c2)n1	PfM18AAP inh-1 47 | PfM18AAP inh-2 33 | CTSL1 confirm inactive
O=C(CSC1=NCCN1)C1COc2ccccc2O1 (centres undefined)	PfM18AAP inh-1 42 | PfM18AAP inh-2 inactive | CTSL1 confirm inactive
